Source: ChEMBL document CHEMBL3997772, “Tyrosyl-DNA Phosphodiesterase 1 Inhibitors: Usnic Acid Enamines Enhance the Cytotoxic Effect of Camptothecin” (J Nat Prod, 2016)

Tests used:
[1] = Cytotoxicity against human MCF7 cells over expressing TDP1 assessed as reduction in viable cells after 72 hrs by MTT assay; format: cell-based; conditions: MCF7 cells overexpressing TDP1
Procedure, shortened: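 MCF-7 cells (~2000/well) grown 24 h at 37 °C in IMDM, 5% CO2, then exposed to 0.1–100 μM compound for 72 h. Viable cells by MTT test; CC50 = concentration reducing cell number 50% vs untreated controls; average of three independent experiments.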

[2] = molecular target: T1, Tyrosyl-DNA phosphodiesterase 1 (Homo sapiens, UniProt Q9NUW8); experiment: Inhibition of recombinant TDP1 (unknown origin) using 5'-(5,6 FAM-aac gtc agg gtc ttc c-BHQ1)-3' as substrate measured at 1 min interval by fluorimetric method
Procedure, shortened: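 Recombinant TDP1 1.3 nM with 50 nM FAM/BHQ1 biosensor in 50 mM Tris-HCl pH 8.0, 50 mM NaCl, 7 mM β-mercaptoethanol, 26 °C. Fluorescence read each minute (Ex485/Em520). Slope over 0–7 min linear phase compared with DMSO control; IC50 from 11-point concentration-response curve.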

[3] = molecular target: T1, Tyrosyl-DNA phosphodiesterase 1; experiment: Inhibition of TDP1 in human MCF7 cells assessed as potentiation of camptothecin-induced cytotoxicity by measuring fold reduction in camptothecin CC50 at 0.5 uM after 72 hrs by MTT assay relative to camptothecin alone; format: cell-based
Procedure, shortened: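 MCF-7 cells (~2000/well), pre-grown 24 h at 37 °C in IMDM, 5% CO2, treated with graded camptothecin plus 0.5 μM enamine for 72 h. Viability by MTT; camptothecin CC50 taken as 50% reduction in cell number vs untreated controls, compared with and without enamine.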

[4] = molecular target: T1, Tyrosyl-DNA phosphodiesterase 1; experiment: Inhibition of recombinant TDP1 (unknown origin) assessed as reduction in BHQ1 excision from 3'-end of [32P]-labeled oligonucleotide substrate after 20 mins by polyacrilamide gel electrophoresis
[5] = molecular target: T1, Tyrosyl-DNA phosphodiesterase 1; experiment: Inhibition of TDP1 in human A549 cells assessed as potentiation of camptothecin-induced cytotoxicity by measuring fold reduction in camptothecin CC50 at 0.5 uM after 72 hrs by MTT assay relative to camptothecin alone; format: cell-based
Procedure, shortened: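 A-549 cells treated with graded camptothecin plus 0.5 μM enamine; viability by MTT after 72 h. Camptothecin CC50 compared with and without enamine.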

[6] = Cytotoxicity against human A549 cells assessed as reduction in viable cells after 72 hrs by MTT assay; format: cell-based
Procedure, shortened: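 A-549 cells treated with compounds; after 72 h, viable cells measured by MTT colorimetric test. CC50 = concentration reducing cell number by 50% versus untreated controls.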

T1 sequence (Q9NUW8 whole entry): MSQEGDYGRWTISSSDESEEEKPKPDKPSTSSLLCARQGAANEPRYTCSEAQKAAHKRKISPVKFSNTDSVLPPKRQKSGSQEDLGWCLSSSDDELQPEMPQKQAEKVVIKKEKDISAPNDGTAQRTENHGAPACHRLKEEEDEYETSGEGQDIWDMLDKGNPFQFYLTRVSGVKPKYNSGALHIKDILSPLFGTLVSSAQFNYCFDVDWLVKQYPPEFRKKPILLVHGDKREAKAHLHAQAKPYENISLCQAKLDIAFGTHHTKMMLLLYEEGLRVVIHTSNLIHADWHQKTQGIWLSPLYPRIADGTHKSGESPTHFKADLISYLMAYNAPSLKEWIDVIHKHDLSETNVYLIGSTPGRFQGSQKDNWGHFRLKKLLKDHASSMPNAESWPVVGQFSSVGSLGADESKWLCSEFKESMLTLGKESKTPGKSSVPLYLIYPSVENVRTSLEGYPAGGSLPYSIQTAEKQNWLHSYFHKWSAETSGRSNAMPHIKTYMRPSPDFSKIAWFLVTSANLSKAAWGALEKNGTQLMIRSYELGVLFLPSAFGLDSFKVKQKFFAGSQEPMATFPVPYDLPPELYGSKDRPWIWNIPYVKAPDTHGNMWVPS

| Structure (SMILES) | IC50 [2] [µM] | IC50 [4] [µM] | CC50 at 72 h [1] [µM] | fold change (FC) [3] | fold change (FC) [5] | CC50 at 72 h [6] [µM] |
| --- | --- | --- | --- | --- | --- | --- |
| CC(=O)c1c(O)c(C)c(O)c2c1OC1=CC(=O)/C(=C(/C)Nc3ccccc3)C(=O)[C@@]12C | 1.53 | – | > 50 | 1.2 | – | – |
| CC(=O)c1c(O)c(C)c(O)c2c1OC1=CC(=O)/C(=C(/C)Nc3ccc(Br)cc3)C(=O)[C@@]12C | 0.26 | 4.6 | 39.3 | 1.5 | – | – |
| CC(=O)C1=C(O)C=C2Oc3c(C(C)=O)c(O)c(C)c(O)c3[C@]2(C)C1=O [(-)-USNIC ACID] | > 100 | – | – | – | – | – |
| CC(=O)c1c(O)c(C)c(O)c2c1OC1=CC(=O)/C(=C(/C)Nc3ccc(Cl)cc3)C(=O)[C@@]12C | 1.81 | – | > 50 | 0.51 | – | – |
| CC(=O)c1c(O)c(C)c(O)c2c1OC1=CC(=O)/C(=C(/C)Nc3ccc(Br)cc3)C(=O)[C@]12C | 0.57 | – | 10.6 | 0.92 | – | – |
| CC(=O)c1c(O)c(C)c(O)c2c1OC1=CC(=O)/C(=C(/C)Nc3ccc(F)cc3)C(=O)[C@@]12C | 1.54 | – | 22.2 | 2.1 | – | – |
| CC(=O)C1=C(O)C=C2Oc3c(C(C)=O)c(O)c(C)c(O)c3[C@@]2(C)C1=O [(+)-USNIC ACID] | > 100 | – | 52.3 | – | – | – |
| CC(=O)c1c(O)c(C)c(O)c2c1OC1=CC(=O)/C(=C(/C)Nc3ccccc3)C(=O)[C@]12C | 1.92 | – | 39 | 1 | – | – |
| CC(=O)c1c(O)c(C)c(O)c2c1OC1=CC(=O)/C(=C(/C)Nc3ccc(F)cc3)C(=O)[C@]12C | 0.94 | – | > 50 | 1.6 | – | – |
| CC(=O)c1c(O)c(C)c(O)c2c1OC1=CC(=O)/C(=C(/C)Nc3ccc(Cl)cc3)C(=O)[C@]12C | 1.62 | – | 16 | 0.35 | – | – |
| CC(=O)c1c(O)c(C)c(O)c2c1OC1=CC(=O)/C(=C(/C)NCCCN3CCOCC3)C(=O)C12C (stereo not given) | > 100 | – | 24 | – | – | – |

Continued, in another order:

| IC50 [2] [µM] | IC50 [4] [µM] | Structure (SMILES) | CC50 at 72 h [1] [µM] | fold change (FC) [3] | fold change (FC) [5] | CC50 at 72 h [6] [µM] |
| --- | --- | --- | --- | --- | --- | --- |
| 0.19 | – | CC(=O)c1c(O)c(C)c(O)c2c1OC1=CC(=O)/C(=C(/C)NCCc3cc(C(C)(C)C)c(O)c(C(C)(C)C)c3)C(=O)C12C (stereo not given) | > 50 | 1.7 | – | – |
| 0.79 | – | CC(=O)c1c(O)c(C)c(O)c2c1OC1=CC(=O)/C(=C(/C)NCCc3ccc(O)cc3)C(=O)[C@@]12C | 21.5 | 12.8 | 1.3 | 70 |
| 0.16 | – | CC(=O)c1c(O)c(C)c(O)c2c1OC1=CC(=O)/C(=C(/C)NCCCc3cc(C(C)(C)C)c(O)c(C(C)(C)C)c3)C(=O)C12C (stereo not given) | > 50 | 10.5 | 3.5 | > 100 |
| > 100 | – | CC(=O)c1c(O)c(C)c(O)c2c1OC1=CC(=O)/C(=C(/C)NCCN(C)C)C(=O)C12C (stereo not given) | 33 | – | – | – |
| 1.39 | – | CC(=O)c1c(O)c(C)c(O)c2c1OC1=CC(=O)/C(=C(/C)Nc3cccc(F)c3)C(=O)C12C (stereo not given) | 35 | 12.8 | 1.6 | > 100 |
| 0.75 | – | CC(=O)c1c(O)c(C)c(O)c2c1OC1=CC(=O)/C(=C(/C)Nc3cccc(Br)c3)C(=O)C12C (stereo not given) | 18.1 | 12.5 | 1.2 | > 100 |
